Experimental data from paper PMC4714695 (Cancer Science, 2015).

Experiments:
[1] = system: Japanese patients with acute myeloid leukemia; assay: Best response and remission duration; format: in vivo, human
In short: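 Same patients and dosing: 2-h IV infusion on days 1 and 15 of 28-day cycles, at 350, 400 or 450 mg. Best response (CR, CRi, PR) and remission duration judged by International Working Group and European Leukemia Net criteria. Assessed in peripheral blood and bone marrow, with imaging added for extramedullary disease. Efficacy cut-off 12 March 2015.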

PLK2 = conditions: compared with PLK1; cited from earlier work
[2] = system: more than 50 unrelated kinases; conditions: more than 50 kinases tested; cited from earlier work

CC[C@@H]1C(=O)N(C)c2cnc(Nc3ccc(C(=O)N[C@H]4CC[C@H](N5CCN(CC6CC6)CC5)CC4)cc3OC)nc2N1C(C)C [Volasertib]
Best overall response CR, patients ([1]; 350 mg (n = 7)): 1 n | Best overall response PD, patients ([1]; 350 mg (n = 7)): 3 n | Best overall response SD, patients ([1]; 350 mg (n = 7)): 3 n | Patients with CR/CRi ([1]; 350 mg (n = 7)): 1 n | Best overall response CR, patients ([1]; 350 mg (n = 7), listed as volasertib): One of seven patients | Remission duration, median (range) ([1]; 350 mg, 1 patient with CR/CRi): 358 days | Best overall response CRi, patients ([1]; 400 mg (n = 4)): 2 n | Best overall response SD, patients ([1]; 400 mg (n = 4)): 2 n | Patients with CR/CRi ([1]; 400 mg (n = 4)): 2 n | Best overall response CRi, patients ([1]; 400 mg (n = 4), listed as volasertib): two of four patients | Remission duration, median (range) ([1]; 400 mg, 2 patients with CR/CRi): 72 (70–74) days | Best overall response CR, patients ([1]; 450 mg (n = 8)): 2 n | Best overall response CRi, patients ([1]; 450 mg (n = 8)): 1 n | Best overall response PD, patients ([1]; 450 mg (n = 8)): 1 n | Best overall response PR, patients ([1]; 450 mg (n = 8)): 1 n | Best overall response SD, patients ([1]; 450 mg (n = 8)): 3 n | Patients with CR/CRi ([1]; 450 mg (n = 8)): 3 n | Remission duration, median (range) ([1]; 450 mg, 3 patients with CR/CRi): 96 (56–262) days | Best overall response CR, patients ([1]; Total (N = 19)): 3 n | Best overall response CR, share of patients ([1]; Total (N = 19)): 15.8% | Best overall response CRi, patients ([1]; Total (N = 19)): 3 n | Best overall response CRi, share of patients ([1]; Total (N = 19)): 15.8% | Best overall response PD, patients ([1]; Total (N = 19)): 4 n | Best overall response PD, share of patients ([1]; Total (N = 19)): 21.1% | Best overall response PR, patients ([1]; Total (N = 19)): 1 n | Best overall response PR, share of patients ([1]; Total (N = 19)): 5.3% | Best overall response SD, patients ([1]; Total (N = 19)): 8 n | Best overall response SD, share of patients ([1]; Total (N = 19)): 42.1% | Patients achieving best response of CR, CRi or PR ([1]; Total (N = 19)): 36.8% | Patients with CR/CRi ([1]; Total (N = 19)): 6 n | Remission duration, median (range) ([1]; Total, 6 patients with CR/CRi): 85 (56–358) days | Remission duration, median (range) ([1]; Total, 6 patients with CR/CRi, listed as volasertib): 85 days | Patients achieving best response of CR, CRi or PR ([1]; out of 19 treated patients): 7 patients | Duration for which CR was maintained in one patient ([1]; person, primary refractory M2 de novo AML, complex karyotype, CR after cycle 3): 358 days | Inhibition of PLK2 (PLK2): to a lesser extent | Inhibition of unrelated kinases [2]: does not inhibit
